Here are results for 17 molecules from ChEMBL document CHEMBL4261483, “Synthesis and biological evaluation of memantine nitrates as a potential treatment for neurodegenerative diseases” (Medchemcomm, 2017).

Calls of active or inactive are those of the source. No cut-off for these calls is given here.

The subject of data set [1] is Cerebellar granule neurone. Kind of data set: Neuroprotective activity against glutamate-induced excitotoxicity in mouse primary cerebellar granule neurons assessed as increase in cell viability up to 10 uM preincubated for 2 hrs followed by glutamate challenge measured after 24 hrs by MTT assay. The format is functional.
For data set [2], the system named is Cerebellar granule neurone. Kind of data set: Neuroprotective activity against glutamate-induced excitotoxicity in mouse primary cerebellar granule neurons assessed as increase in cell viability preincubated for 2 hrs followed by glutamate challenge measured after 24 hrs by MTT assay. The format is functional. (In general: Tetrazolium dyes change colour on reduction, which living cells bring about.)

The test system of data set [3] is Aorta. Kind of data set: Vasodilating activity in Sprague-Dawley rat aortic ring precontracted with phenylephrine in absence of endothelium. It is filed as functional, tissue-based. As to conditions: for EC50: Rattus norvegicus, Sprague-Dawley, Aorta.
Data set [4] has as its system Cerebellar granule neurone. The data set can be described thus: Cytotoxicity against mouse primary cerebellar granule neurons assessed as decrease in cell viability at 100 uM after 24 hrs by MTT assay.
The subject of data set [5] is Aorta. The data set can be described thus: Vasodilating activity in Sprague-Dawley rat aortic ring precontracted with phenylephrine in presence of endothelium. The format is functional, tissue-based. The following applies: for EC50: Rattus norvegicus, Sprague-Dawley, Aorta.
The subject of data set [6] is Cerebellar granule neurone. Kind of data set: Neuroprotective activity against glutamate-induced excitotoxicity in mouse primary cerebellar granule neurons assessed as increase in cell viability at 1 uM preincubated for 2 hrs followed by glutamate challenge measured after 24 hrs by MTT assay. The format is functional.
Data set [7] deals with Cortical neurone. The data set can be described thus: Neuroprotective activity against glutamate-induced neuronal damage in rat cortical neurons assessed as decrease in formation of superoxide anions at 5 uM preincubated for 2 hrs followed by glutamate challenge measured after 12 hrs by DHE dye-based fluorescence assay. The format is functional, cell-based. The method, boiled down:
(§1)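 Cortical neurons pretreated 2 h with compound, then exposed to 200 μM glutamate for 12 h in its presence. Probes added for a further 30 min: H2DCF-DA 5 μM (H2O2), HPF 10 μM (·OH), DHE 5 μM (superoxide), DAF-FM 5 μM (NO), DHR123 10 μM (peroxynitrite). Intracellular fluorescence measured.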

Data set [8] has as its system Cortical neurone. Kind of data set: Neuroprotective activity in rat cortical neurons assessed as inhibition of glutamate-induced decrease in mitochondrial membrane potential at 5 uM preincubated for 2 hrs followed by glutamate challenge measured after 12 hrs by JC1 staining-based fluorescence assay. It is filed as functional, cell-based. The method, boiled down: (§2)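 Cortical neurons given compound for 2 h, then 200 μM glutamate for 12 h without compound removal. Fluorescence read at 488 nm excitation with dual emission at 529/590 nm.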

Data set [9] has as its system Cortical neurone. Kind of data set: Neuroprotective activity against glutamate-induced neuronal damage in rat cortical neurons assessed as decrease in H2O2 formation at 5 uM preincubated for 2 hrs followed by glutamate challenge measured after 12 hrs by H2DCF-DA dye-based fluorescence assay. The format is functional, cell-based. An outline of the steps:
as §1

Data set [10] deals with Cortical neurone. Kind of data set: Neuroprotective activity against glutamate-induced neuronal damage in rat cortical neurons assessed as decrease in intracellular calcium influx at 5 uM preincubated for 5 min followed by glutamate challenge measured over 280 secs by Fluo-3/AM dye-based fluorescence assay. It is filed as functional, cell-based. An outline of the steps:
(§3)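 Cortical neurons loaded with Fluo-3/AM (5 μM) for 30 min at 37 °C, then held in HBSS for 30 min at room temperature. Dye washed out, compound applied for 5 min, and cells imaged with a 20× objective to follow calcium influx.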

The subject of data set [11] is Cortical neurone. Kind of data set: Neuroprotective activity against glutamate-induced neuronal damage in rat cortical neurons assessed as decrease in formation of nitric oxide at 5 uM preincubated for 2 hrs followed by glutamate challenge measured after 12 hrs by DAF-FM dye-based fluorescence assay. It is filed as functional, cell-based. The method, boiled down: as §1

For data set [12], the system named is Cortical neurone. The data set can be described thus: Neuroprotective activity against glutamate-induced neuronal damage in rat cortical neurons assessed as decrease in formation of hydroxy radicals at 5 uM preincubated for 2 hrs followed by glutamate challenge measured after 12 hrs by HPF dye-based fluorescence assay. It is filed as functional, cell-based. An outline of the steps:
as §1

Data set [13] concerns Cortical neurone. The data set can be described thus: Neuroprotective activity against glutamate-induced neuronal damage in rat cortical neurons assessed as decrease in formation of peroxynitrite at 5 uM preincubated for 2 hrs followed by glutamate challenge measured after 12 hrs by DHR123 dye-based fluorescence assay. The format is functional, cell-based. The method, boiled down:
as §1

The test system of data set [14] is Cortical neurone. The data set can be described thus: Neuroprotective activity against glutamate-induced neuronal damage in rat cortical neurons assessed as increase in cell viability at 5 uM preincubated for 2 hrs followed by glutamate challenge measured after 24 hrs by […]/propidium iodide staining-based inverted fluorescence microscopic method. The format is functional. The method, boiled down: (§4)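 Rat primary cortical neurons given compound for 2 h, then 200 μM glutamate for 24 h in its presence. Viability by FDA/PI double staining, with live cells green (FDA) and dead cells red (PI), scored from fluorescence images. Memantine 5 μM used as positive control.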

Data set [15] relates to Cortical neurone. The data set can be described thus: Neuroprotective activity against glutamate-induced neuronal damage in rat cortical neurons assessed as decrease in formation of nitric oxide preincubated for 2 hrs followed by glutamate challenge measured after 12 hrs by DAF-FM dye-based fluorescence assay. The format is functional, cell-based. An outline of the steps: as §1

Data set [16] has as its system Cortical neurone. The data set can be described thus: Neuroprotective activity against glutamate-induced neuronal damage in rat cortical neurons assessed as decrease in intracellular calcium influx at 15 uM preincubated for 5 min followed by glutamate challenge measured over 280 secs by Fluo-3/AM dye-based fluorescence assay. It is filed as functional, cell-based. An outline of the steps: as §3

Data set [17] concerns Cortical neurone. The data set can be described thus: Neuroprotective activity against glutamate-induced neuronal damage in rat cortical neurons assessed as increase in cell viability preincubated for 2 hrs followed by glutamate challenge measured after 24 hrs by […]/propidium iodide staining-based inverted fluorescence microscopic method. The format is functional. The method, boiled down: as §4

Data set [18] has as its system Cortical neurone. The data set can be described thus: Neuroprotective activity against glutamate-induced neuronal damage in rat cortical neurons assessed as decrease in formation of superoxide anions preincubated for 2 hrs followed by glutamate challenge measured after 12 hrs by DHE dye-based fluorescence assay. It is filed as functional, cell-based. The method, boiled down:
as §1

Data set [19] has as its system Cortical neurone. The data set can be described thus: Neuroprotective activity in rat cortical neurons assessed as inhibition of glutamate-induced decrease in mitochondrial membrane potential at 5 to 45 uM preincubated for 2 hrs followed by glutamate challenge measured after 12 hrs by JC1 staining-based fluorescence assay. It is filed as functional, cell-based. The method, boiled down:
as §2

In data set [20] the test system is Cortical neurone. The data set can be described thus: Neuroprotective activity against glutamate-induced neuronal damage in rat cortical neurons assessed as increase in cell viability preincubated for 2 hrs followed by glutamate challenge measured after 24 hrs by MTT assay. It is filed as functional, cell-based. The method, boiled down: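 Rat primary cortical neurons treated with compound for 2 h, then exposed to 200 μM glutamate for another 24 h without compound removal. Viability by MTT assay. Memantine 5 μM served as positive control.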

Data set [21] deals with Cortical neurone. Kind of data set: Neuroprotective activity against glutamate-induced neuronal damage in rat cortical neurons assessed as decrease in formation of hydroxy radicals preincubated for 2 hrs followed by glutamate challenge measured after 12 hrs by HPF dye-based fluorescence assay. The format is functional, cell-based. The method, boiled down: as §1
Data set [22] deals with Cortical neurone. Kind of data set: Neuroprotective activity against glutamate-induced neuronal damage in rat cortical neurons assessed as decrease in H2O2 formation preincubated for 2 hrs followed by glutamate challenge measured after 12 hrs by H2DCF-DA dye-based fluorescence assay. The format is functional, cell-based. The method, boiled down:
as §1

For data set [23], the system named is Cortical neurone. The data set can be described thus: Neuroprotective activity against glutamate-induced neuronal damage in rat cortical neurons assessed as decrease in formation of peroxynitrite preincubated for 2 hrs followed by glutamate challenge measured after 12 hrs by DHR123 dye-based fluorescence assay. The format is functional, cell-based. An outline of the steps:
as §1

As usually defined, the EC50 is the concentration at which the effect is half-maximal. The term Emax denotes the maximal effect, on the per cent scale that the assay sets. With `NC12CC3CC(CCO[N+](=O)[O-])(C1)CC(CCO[N+](=O)[O-])(C3)C2`, in data set [1], the result was Active. For the same molecule, the EC50 in [2] came to 25.9 µM; in data set [3], 57.1 µM; in data set [5], 36 µM. Further, the Emax was found to be 99.4% in data set [3] and 102% in data set [5]. Also, in data set [4], the Activity entry is “Toxic”.
Regarding `CCCC12CC3CC(N)(C1)CC(CO[N+](=O)[O-])(C3)C2` (stereo unspecified), the outcome in data set [1] was Active. Moreover, in [2], the EC50 was found to be 38.1 µM. In addition, in data set [4], the Activity entry is given as “Toxic”.
For the molecule `NC12CC3CC(CO[N+](=O)[O-])(C1)CC(CO[N+](=O)[O-])(C3)C2`, the EC50 was 18.9 µM in data set [2], 62.8 µM in [3] and 55 µM in data set [5]. The values for the Emax in data set [3] and in [5] were 90.5% and 96.8%, respectively. The result in data set [6] was Active.
Consider `CC(CO[N+](=O)[O-])CC12CC3CC(N)(C1)CC(CC(C)CO[N+](=O)[O-])(C3)C2` (stereo unspecified), for which the EC50 in data set [2] came out at 53.2 µM; in data set [3], 36.5 µM; in [5], 32 µM. Also, the values for the Emax in data set [3] and in data set [5] were 95.8% and 100%, respectively. Besides, in [4], the Activity entry was “Toxic”. Moreover, the result in [6] was Active.
As to `CC12CC3CC(N)(C1)CC(CCCO[N+](=O)[O-])(C3)C2` (stereo unspecified), the outcome in data set [1] was Active. The EC50 in [2] is 39.8 µM. Further, the Activity result in data set [4] is “Toxic”.
With `CC12CC3CC(N)(C1)CC(CO[N+](=O)[O-])(C3)C2` (stereo unspecified), the outcome in data set [1] was Active. Further, the EC50 in data set [2] came to 25.2 µM.
Consider `NC12CC3CC(CCCO[N+](=O)[O-])(C1)CC(CCCO[N+](=O)[O-])(C3)C2`, for which the results for the concentration for a half-maximal effect (EC50) in data set [2], in [3] and in data set [5] were 39.8 µM, 34.4 µM and 24.6 µM, respectively. Moreover, the Emax is 95.4% in data set [3] and 97.7% in data set [5]. The Activity entry in [4] is on record as “Toxic”. Further, the outcome in data set [6] was Active.
For `CCC12CC3CC(N)(C1)CC(CCCO[N+](=O)[O-])(C3)C2` (stereo unspecified), the EC50 in data set [2] was 35.2 µM; in data set [3] it was 26.9 µM; in data set [5], 24.4 µM. Moreover, the values for the Emax in data set [3] and in data set [5] were 89.8% and 95%, respectively. The Activity result in [4] is “Toxic”. Besides, the result in data set [6] was Active.
For the molecule `CCC12CC3CC(N)(C1)CC(CC(C)CO[N+](=O)[O-])(C3)C2` (stereo unspecified), the outcome in data set [1] was Active. Also, the EC50 in [2] is 55.2 µM. Also, in [4], the Activity entry was “Toxic”.
As for `CCCC12CC3CC(N)(C1)CC(CCCO[N+](=O)[O-])(C3)C2` (stereo unspecified), the outcome in data set [1] was Active. In addition, the EC50 in [2] amounted to 57.6 µM. Moreover, the Activity entry in data set [4] is given as “Toxic”.
For `CCC12CC3CC(N)(C1)CC(CC(C)O[N+](=O)[O-])(C3)C2` (stereo unspecified), in that order: “Active”, 58.4 µM and “Toxic”.
As to `CCC12CC3CC(N)(C1)CC(O[N+](=O)[O-])(C3)C2` (stereo unspecified), the EC50 in data set [2] was determined as 15.4 µM; in [3], 146 µM. Further, the Emax in data set [3] was found to be 42%; in [5], 39.5%. Moreover, in data set [6], the result was Active.
For the molecule `CCCC12CC3CC(N)(C1)CC(O[N+](=O)[O-])(C3)C2` (stereo unspecified), the values for the EC50 in data set [2] and in data set [3] were 17.1 µM and 94.8 µM, respectively. Further, the Emax in data set [3] is 61.7%; in data set [5], 52%. In addition, the result in data set [6] was Active.
`CC12CC3CC(C)(C1)CC(N)(C3)C2` [MEMANTINE]: the outcome in data set [7], in data set [9], in data set [10], in data set [11], in data set [6] and in [12] was Active. Moreover, the outcome in data set [13] and in data set [14] was Active. In data set [2], the EC50 came to 2.48 µM. For the same molecule, the inhibition result in data set [8] was “Active”.
As to `CCC12CC3CC(N)(C1)CC(CO[N+](=O)[O-])(C3)C2` (stereo unspecified), the Activity entry in data set [15], in data set [17], in data set [18], in data set [20], in data set [21] and in data set [22] was “Dose-dependent effect” in each case. In addition, the Activity result in [23] was “Dose-dependent effect”. For the same molecule, the EC50 in data set [2] is 10.7 µM; in data set [3], 50.6 µM; in [5] it was 46.4 µM. Further, the Emax was determined as 98.2% in [3] and 101% in [5]. Also, the outcome in data set [16] and in [6] was Active. Further, in data set [19], the inhibition result was “Active”.
For the molecule `CC12CC3CC(N)(C1)CC(O[N+](=O)[O-])(C3)C2` (stereo unspecified), the result in data set [1] was Active. Further, the EC50 in [2] came out at 24.6 µM.
Take `CC(CC12CC3CC(N)(C1)CC(CC(C)O[N+](=O)[O-])(C3)C2)O[N+](=O)[O-]` (stereo unspecified): in data set [1], the outcome was Active. Also, in [2], the EC50 turned out to be 43 µM. Further, the Activity result in data set [4] is listed as “Toxic”.
